Measurements gathered from unrelated publications.
Matrix: plasma

NS(=O)(=O)OC[C@@H]1C[C@@H](n2ccc3c(N[C@H]4CCc5ccccc54)ncnc32)C[C@@H]1O  half-life (human; intravenous, 20 mg/m², patients): 5.1 h
CC(C)n1c(Nc2cccnc2)nc2cnc(Nc3ccc(N4CCN(C)CC4)cc3)nc21  half-life (male human; oral, 150 mg, single dose): 36 h
Cn1cc(Nc2nc(N)nc(-c3cccc(-n4ccc5cc(C6CC6)cc(F)c5c4=O)c3CO)n2)cn1  half-life (human; oral, 300 mg, single dose, fasted, suspension): 9 h
CNC(=O)n1ccc2cc(Oc3ccnc(NC(=O)c4ccc(C5CCN(CCO)CC5)cc4)c3)c(OCCOC)cc21  half-life (human; oral, 35 mg, single dose, fed, healthy volunteers): 28.3 h
Cc1ccc(NC(=O)c2ccc(CN3CCN(C)CC3)cc2)cc1Nc1nccc(-c2cncc(-c3oncc3C)c2)n1  half-life (human; oral, 200 mg/day, multiple doses, steady state, healthy volunteers): 23.3 h
CC[C@H](C)CCCCC(=O)N[C@@H](CCN)C(=O)N[C@H](C(=O)N[C@@H](CCN)C(=O)N[C@H]1CCNC(=O)[C@H]([C@@H](C)O)NC(=O)[C@H](CCN)NC(=O)[C@H](CCN)NC(=O)[C@H](CC(C)C)NC(=O)[C@@H](Cc2ccccc2)NC(=O)[C@H](CCN)NC1=O)[C@@H](C)O  half-life (human; intravenous, 0.75 mg/kg, single dose, infusion): 5.44 h
NC(=S)NN=Cc1ncccc1N  half-life (human; oral, 150 mg): 1.5 h
Cc1ccc(C(=O)Nc2ccc(CN3CCN(C)CC3)c(C(F)(F)F)c2)cc1C#Cc1cnc2[nH]ncc2c1  half-life (human; oral, 40 mg, single dose, healthy volunteers): 26.1 h
COc1ccc([C@@H](O)c2cc(-c3ncnc4cc(N5CCOCC5)ccc34)c(F)cc2Cl)nn1  half-life (human; oral, 200 mg, single dose, patients): 3.94 h
